Screening data (PubChem BioAssay)
Most compounds without a hit are left out; they make up all but 1.8% or so of the library.
C2C12 statin – protects C2C12 myotubes from simvastatin toxicity | AID 602340 | actives 0.78% (n = 330,000) | rescue of ATP level, % at 7.49 µM | ATP luminescence, 48 h; scaled: DMSO 0, geranylgeraniol control 100;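 active = mean ATP rescue above about 67%, or every replicate alone reaching that limit, limit read from the data, passing the limit was not always enough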;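 note: myotubes were challenged with 10 µM simvastatin during compound exposure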
Cneo AK release – Cryptococcus neoformans lysis via adenylate kinase release; lysis activity, % at 15 µM; C. neoformans lysis, adenylate kinase release luminescence, 4 h; normalised: neutral wells 0, clomiphene wells 100; actives 0.2% (n = 360,000); AID 651654;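 active = mean lysis activity across replicates of at least 80%, whatever share of replicates individually reach that level; inactive = mean lysis activity below 80%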
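Signal: Adenylate kinase release luminescence | Assay system: Log-phase Cryptococcus neoformans yeast cells | Input: Cells at 5 × 10^6 per mL | Buffer or medium: Fresh YPD growth medium | Compound: Single dose | Schedule: Static 4 h at 37 °C with compound, 1 h detection | Controls: Clomiphene | Read-out: Luminescence rise reflecting yeast cell lysis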
Efflux pump inh – inhibitors of Candida antifungal efflux pumps expressed in yeast; actives 0.44% (n = 330,000); inhibition, % at 10 µM; S. cerevisiae Candida pump triplex, Nile Red efflux;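 active = plate passing quality check with inhibition over a set limit, or well fluorescence over plate mean plus 4 SD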;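 note: Nile Red retained in pooled yeast measured as flow cytometry median fluorescence; higher means more Nile Red kept so more efflux inhibition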
Mot1-301 SUMO – inhibitors of SUMOylation pathway: yeast Mot1-301 growth rescue; growth rescue, % at 18.8 µM; AID 2716; S. cerevisiae Mot1-301 growth rescue, ATP luminescence, 38.5C; percent above DMSO median, 100 means doubled; actives 1% (n = 320,000);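 active = every valid replicate shows activation above 250% relative to neutral control wells; inactive = the rest, any valid replicate at or below 250%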
Cmpd fluor yeast – flagged as fluorescent in efflux inhibitor counter-screen; shares compounds with Efflux pump inh; S. cerevisiae AD/pABC3, compound fluorescence, flow cytometry; fluorescence ratio to DMSO, % at 10 µM; actives 4% (n = 1,700);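 active = fluorescence ratio to DMSO above its plate's cutoff, the plate mean ratio plus 5 SD, cut at about 210% in these data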;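 note: unstained yeast with no Nile Red so the signal is compound autofluorescence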
Mdr1 pump inh – Candida Mdr1 efflux pump inhibition. shares compounds with Efflux pump inh. S. cerevisiae AD/CaMDR1, Nile Red efflux, flow cytometry. inhibition, % at 10 µM. actives 1% (n = 1,700); in the data active = inhibition above about 26%;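 note: higher means more Nile Red retained so more efflux inhibition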
CaCdr2 efflux inh – inhibitors of Candida albicans Cdr2 efflux pump; Nile Red retention ratio vs DMSO, % at 10 µM; actives 4% (n = 1,700); AID 588520; S. cerevisiae AD/CaCDR2, Nile Red retention, flow cytometry; shares compounds with Efflux pump inh; in the data active = Nile Red retention ratio vs DMSO above about 190%;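 note: higher ratio means more blocking of Cdr2 efflux of the dye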
CaCdr1 efflux inh – inhibitors of Candida albicans Cdr1 efflux pump; shares compounds with Efflux pump inh; S. cerevisiae AD/CaCDR1, Nile Red efflux, flow cytometry; inhibition, % at 10 µM; actives 1% (n = 1,700);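 active = inhibition above the screen-wide mean plus twice its standard deviation, cut at about 32% in these data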
Large screens that a line does not name were inactive (follow-up assays come after a bar, where shown).

CC(C)(C)NC(=O)CCN(/N=C/c1ccccc1)C1=NS(=O)(=O)c2ccccc21	none
Cn1c(N)c(C(=O)COC(=O)C2=COCCO2)c(=O)n(C)c1=O	none (no result: Cneo AK release)
COc1ccc(NC(=O)CSc2nnc(Cc3cccn3C)n2CCc2ccccc2)c(OC)c1	Efflux pump inh 6.7 | Cmpd fluor yeast inactive | Mdr1 pump inh inactive | CaCdr2 efflux inh inactive | CaCdr1 efflux inh inactive
CC(=O)Nc1ccc(S(=O)(=O)N2CCN(c3nc4ccccc4n3CC(C)C)CC2)cc1	Efflux pump inh 1.0 | Cmpd fluor yeast inactive | Mdr1 pump inh inactive | CaCdr2 efflux inh inactive | CaCdr1 efflux inh inactive
CN1C(=O)c2cc(NC(=O)Cc3cccs3)ccc2OC[C@@H]2O[C@H](CC(=O)O)CC[C@H]21	none (no result: Efflux pump inh, Mot1-301 SUMO)
O=C(CC1Sc2ccccc2NC1=O)Nc1ccccc1[N+](=O)[O-] (centres undefined)	Efflux pump inh 18 (no result: C2C12 statin, Cneo AK release) | Cmpd fluor yeast inactive | Mdr1 pump inh inactive | CaCdr2 efflux inh inactive | CaCdr1 efflux inh inactive
COc1cccc(C2CC(c3ccccc3)=NN2S(=O)(=O)c2ccc(C)cc2)c1OC (centres undefined)	Efflux pump inh 1.4 (no result: C2C12 statin, Cneo AK release) | Cmpd fluor yeast inactive | Mdr1 pump inh inactive | CaCdr2 efflux inh inactive | CaCdr1 efflux inh inactive
Cc1ccc([C@@H]2[C@@H]3C(=O)N(C)C(=O)[C@@H]3[C@@H]3C(=O)Nc4ccccc4C(=O)N23)cc1	Efflux pump inh 0.6 | Cmpd fluor yeast inactive | Mdr1 pump inh inactive | CaCdr2 efflux inh inactive | CaCdr1 efflux inh inactive
COC(=O)c1ccncc1C(=O)Nc1ccc(OC)cc1	none (no result: C2C12 statin, Cneo AK release)
CN(C(=O)CSc1nnc(-c2ccc(Cl)cc2)n1CC1CCCO1)C1CCS(=O)(=O)C1 (centres undefined)	none (no result: C2C12 statin)
CC(=O)c1ccc(NS(=O)(=O)Cc2ccc(Cl)cc2)cc1	Efflux pump inh 0.8 | Cmpd fluor yeast inactive | Mdr1 pump inh inactive | CaCdr2 efflux inh inactive | CaCdr1 efflux inh inactive
C[C@@H]1CCCCO[C@@H](CN(C)Cc2ccc(C(F)(F)F)cc2)[C@@H](C)CN([C@@H](C)CO)C(=O)c2cc(NS(=O)(=O)c3cccs3)ccc2O1	none (no result: Efflux pump inh, Mot1-301 SUMO)
Cc1[nH]c2ccc(C(=O)NCCN3CCOCC3)cc2c1C	Efflux pump inh 1.4 | Cmpd fluor yeast inactive | Mdr1 pump inh inactive | CaCdr2 efflux inh inactive | CaCdr1 efflux inh inactive
O=C1c2cc(Cl)ccc2OC2(CCNCC2)C12CC(c1ccc(Cl)cc1)=NO2 (centres undefined)	none (no result: C2C12 statin, Efflux pump inh) | Cmpd fluor yeast inactive | Mdr1 pump inh inactive | CaCdr2 efflux inh inactive | CaCdr1 efflux inh inactive
COc1ccc(S(=O)(=O)N(C)C[C@H]2Oc3c(NS(=O)(=O)c4ccccc4)cccc3C(=O)N([C@@H](C)CO)C[C@H]2C)cc1	none (no result: Efflux pump inh, Mot1-301 SUMO)
CC1(C)CC2(CC(c3cccs3)c3cc(Cl)c(O)cc3O2)NC(=S)N1 (centres undefined)	Efflux pump inh 53 (no result: C2C12 statin, Cneo AK release) | Cmpd fluor yeast inactive | Mdr1 pump inh 75 | CaCdr2 efflux inh inactive | CaCdr1 efflux inh inactive
COc1ccc(OC)c2sc(N3CCCCC3)nc12	Efflux pump inh 1.1 | Cmpd fluor yeast inactive | Mdr1 pump inh inactive | CaCdr2 efflux inh inactive | CaCdr1 efflux inh inactive
O=S(=O)(N[C@H]1CC[C@H](CCn2cc(-c3ccccn3)nn2)O[C@H]1CO)c1cccc(F)c1	none (no result: Efflux pump inh, Mot1-301 SUMO)
COC(=O)c1cccc(OCC(O)Cn2cnc3cc(C)c(C)cc32)c1 (centres undefined)	none
COc1cccc(-c2cnc3c(c2)C(=O)N([C@H](C)CO)C[C@@H](C)[C@H](CN(C)C(=O)CC2CC2)O3)c1	none (no result: C2C12 statin, Efflux pump inh, Mot1-301 SUMO)
O=C(CCCSc1nnc(-c2cccs2)n1CC1CCCO1)c1ccccc1 (centres undefined)	none
O=C1C=CC(=O)N1c1cccc(-c2ccccc2)c1	Efflux pump inh 2.6 (no result: C2C12 statin, Cneo AK release) | Cmpd fluor yeast inactive | Mdr1 pump inh inactive | CaCdr2 efflux inh inactive | CaCdr1 efflux inh inactive
Cn1nnc(-c2ccc(OCc3ccccc3F)cc2)n1	none
CCC(C)NC(=O)c1ccc(CSc2nc3ccncc3n2Cc2ccc(F)cc2)cc1 (centres undefined)	none | Cmpd fluor yeast inactive | Mdr1 pump inh inactive | CaCdr2 efflux inh inactive | CaCdr1 efflux inh inactive
COc1ccc(NC(=S)Nc2ccccc2)c(OC)c1	Efflux pump inh 1.1 (no result: C2C12 statin, Cneo AK release) | Cmpd fluor yeast inactive | Mdr1 pump inh inactive | CaCdr2 efflux inh inactive | CaCdr1 efflux inh inactive
O=C(COc1ccc(Cl)cc1Cl)NC1CCSC1=O (centres undefined)	Efflux pump inh 1.7 | Cmpd fluor yeast inactive | Mdr1 pump inh inactive | CaCdr2 efflux inh inactive | CaCdr1 efflux inh inactive
N/C(=N\OC(=O)c1ccc(Br)cc1)c1ccccc1	none (no result: Cneo AK release)
Cc1cccc(NS(=O)(=O)c2ccc(C3CCCCC3)cc2)n1	Efflux pump inh 8.2 | Cmpd fluor yeast inactive | Mdr1 pump inh inactive | CaCdr2 efflux inh inactive | CaCdr1 efflux inh inactive
COc1ccccc1C1CC(c2ccccc2)=NN1S(=O)(=O)c1ccccc1 (centres undefined)	none
CC/C(O)=C(\C#N)c1nnc2n1CCCCC2	C2C12 statin 87, Efflux pump inh 6.7 | Cmpd fluor yeast inactive | Mdr1 pump inh inactive | CaCdr2 efflux inh inactive | CaCdr1 efflux inh inactive
COc1ccc(CNC(=O)COc2cc3c(c4oc(=O)cc(C)c24)CCC(C)(C)O3)c(OC)c1	none (no result: Efflux pump inh, Mot1-301 SUMO)
Cc1cc(/C=C\c2ccc3cc(N(C)C)ccc3[n+]2C)c(C)n1-c1ccccc1	Efflux pump inh 17 | Cmpd fluor yeast active | Mdr1 pump inh 38 | CaCdr2 efflux inh 270 | CaCdr1 efflux inh inactive
COc1ccc(S(=O)(=O)Nc2ccc3c(c2)N(C(C)=O)CCC3)cc1OC	Efflux pump inh 1.0 | Cmpd fluor yeast inactive | Mdr1 pump inh inactive | CaCdr2 efflux inh inactive | CaCdr1 efflux inh inactive
Cc1ccc(CCNC(=O)CCNS(=O)(=O)c2ccc3c(c2)c(=O)n(C)c(=O)n3C)cc1	Efflux pump inh 9.0 | Cmpd fluor yeast inactive | Mdr1 pump inh inactive | CaCdr2 efflux inh inactive | CaCdr1 efflux inh inactive
O=C(C[C@H]1CC[C@@H](NC(=O)c2ccc(F)cc2)[C@@H](CO)O1)NCCc1ccccc1	none (no result: Efflux pump inh, Mot1-301 SUMO)
CC(=O)Nc1ccc(S(=O)(=O)NNC(=O)c2ccc([N+](=O)[O-])cc2)cc1	none
O=C1NC(=Nc2ccccc2)c2ccc([N+](=O)[O-])cc21	none (no result: C2C12 statin)
Cc1nc2ccc(NC(=O)Cc3ccc4c(c3)OCCO4)cc2s1	Efflux pump inh 8.2 (no result: C2C12 statin, Cneo AK release) | Cmpd fluor yeast inactive | Mdr1 pump inh inactive | CaCdr2 efflux inh inactive | CaCdr1 efflux inh inactive
C[C@@H]1CN([C@H](C)CO)C(=O)c2cc(N(C)C)ccc2O[C@@H](C)CCCCO[C@@H]1CN(C)Cc1ccccc1	none (no result: Efflux pump inh, Mot1-301 SUMO)
